We go through 13 molecules from ChEMBL document CHEMBL1151813, “Synthesis and cytotoxicity of bidesmosidic betulin and betulinic acid saponins” (J Nat Prod, 2009).

pIC50: −log10 of the molar value.

One assay deals with A549. Nature of the assay: Cytotoxicity against human A549 cells after 48 hrs. The format is functional, cell-based. Particulars: A549, 48 h. The method in brief:
(§1)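 Cells grown in MEM (Earle's salts, L-glutamine) with 10% FBS, vitamins, amino acids, pyruvate, penicillin/streptomycin at 37 °C, 5% CO2. 5 × 10³ cells/well adhered 16 h, then increasing concentrations in DMSO (final 0.5% v/v) for 48 h. Resazurin fluorescence read at ex 530/em 590 nm; survival vs control wells after blank subtraction. Three experiments in triplicate; IC50 as mean ± standard deviation.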

In another assay the test system is MCF7. Kind of assay: Cytotoxicity against human MCF7 cells after 48 hrs. The format is functional, cell-based. The settings on record: MCF7, 48 h. The method in brief:
as §1

Assay [1] can be described thus: Cytotoxicity against human WS1 cells after 48 hrs. The format is cell-based. The settings on record: WS1, 48 h.
The next assay relates to PC-3. Kind of assay: Cytotoxicity against human PC3 cells after 48 hrs. The settings on record: PC-3, 48 h. Type of assay: functional, cell-based. Put shortly:
as §1

The next assay has as its system DLD-1. Kind of assay: Cytotoxicity against human DLD1 cells after 48 hrs. The settings on record: DLD-1, 48 h. Type of assay: functional, cell-based. Put shortly:
as §1

Take `C=C(C)[C@@H]1CC[C@]2(CO[C@@H]3O[C@H](CO)[C@@H](O)[C@H](O)[C@H]3O)CC[C@]3(C)[C@H](CC[C@@H]4[C@@]5(C)CC[C@H](O[C@@H]6O[C@@H](C)[C@H](O)[C@@H](O)[C@H]6O)C(C)(C)[C@@H]5CC[C@]43C)[C@@H]12`: the pIC50 is 4.77 with A549; 5.05 with MCF7; 5.28 in assay [1]; 5.16 in the assay on PC-3; 4.97 in the assay with DLD-1.

Regarding `C=C(C)[C@@H]1CC[C@]2(C(=O)O[C@@H]3O[C@H](CO)[C@@H](O)[C@H](O)[C@H]3O)CC[C@]3(C)[C@H](CC[C@@H]4[C@@]5(C)CC[C@H](O[C@@H]6O[C@H](CO)[C@@H](O)[C@H](O)[C@H]6O)C(C)(C)[C@@H]5CC[C@]43C)[C@@H]12`, the pIC50 with A549 is below 4.00; in the assay with MCF7, 4.70; in assay [1], 4.46; in the assay with PC-3, 4.18; in the assay on DLD-1 it was below 4.00.

Regarding `C=C(C)[C@@H]1CC[C@]2(CO[C@@H]3O[C@H](CO)[C@@H](O)[C@H](O)[C@H]3O)CC[C@]3(C)[C@H](CC[C@@H]4[C@@]5(C)CC[C@H](O[C@@H]6OC[C@H](O)[C@H](O)[C@H]6O)C(C)(C)[C@@H]5CC[C@]43C)[C@@H]12`, the pIC50 is below 4.00 in the assay with A549; 5.02 with MCF7; 5.35 in assay [1]; 5.28 in the assay on PC-3; 4.72 with DLD-1.

With `C=C(C)[C@@H]1CC[C@]2(C(=O)O[C@@H]3O[C@H](CO)[C@@H](O)[C@H](O)[C@H]3O)CC[C@]3(C)[C@H](CC[C@@H]4[C@@]5(C)CC[C@H](O)C(C)(C)[C@@H]5CC[C@]43C)[C@@H]12`, the pIC50 (in the assay on A549; in the assay with MCF7; in assay [1]; in the assay on PC-3; in the assay with DLD-1) was below 4.00 throughout.

Consider `C=C(C)[C@@H]1CC[C@]2(C(=O)O[C@@H]3O[C@H](CO)[C@@H](O)[C@H](O)[C@H]3O)CC[C@]3(C)[C@H](CC[C@@H]4[C@@]5(C)CC[C@H](O[C@@H]6OC[C@H](O)[C@H](O)[C@H]6O)C(C)(C)[C@@H]5CC[C@]43C)[C@@H]12`, for which the pIC50 with A549 is 4.12; in the assay with MCF7 it was 4.64; in assay [1], 4.30; in the assay on PC-3, 4.17; in the assay with DLD-1, 4.22.

For the molecule `C=C(C)[C@@H]1CC[C@]2(CO[C@@H]3O[C@H](CO)[C@@H](O)[C@H](O)[C@H]3O)CC[C@]3(C)[C@H](CC[C@@H]4[C@@]5(C)CC[C@H](O[C@@H]6O[C@H](CO)[C@@H](O)[C@H](O)[C@H]6O)C(C)(C)[C@@H]5CC[C@]43C)[C@@H]12`, the pIC50 with A549 was below 4.00; in the assay on MCF7, 4.84; in assay [1], 4.70; with PC-3 it was below 4.00; in the assay on DLD-1, 4.57.

Regarding `C=C(C)[C@@H]1CC[C@]2(CO[C@@H]3O[C@@H](C)[C@H](O)[C@@H](O)[C@H]3O)CC[C@]3(C)[C@H](CC[C@@H]4[C@@]5(C)CC[C@H](O[C@@H]6O[C@@H](C)[C@H](O)[C@@H](O)[C@H]6O)C(C)(C)[C@@H]5CC[C@]43C)[C@@H]12`, the pIC50 was 5.72 in the assay with A549; 5.77 with MCF7; 5.89 in assay [1]; 5.74 with PC-3; 5.72 in the assay with DLD-1.

Consider `C=C(C)[C@@H]1CC[C@]2(C(=O)O[C@@H]3O[C@H](CO)[C@@H](O)[C@H](O)[C@H]3O)CC[C@]3(C)[C@H](CC[C@@H]4[C@@]5(C)CC[C@H](O[C@@H]6O[C@@H](C)[C@H](O)[C@@H](O)[C@H]6O)C(C)(C)[C@@H]5CC[C@]43C)[C@@H]12`, for which the pIC50 was 4.64 in the assay on A549; 5.24 in the assay on MCF7; 5.05 in assay [1]; 4.95 with PC-3; 4.96 with DLD-1.

Consider `C=C(C)[C@@H]1CC[C@]2(C(=O)O[C@@H]3O[C@@H](C)[C@H](O)[C@@H](O)[C@H]3O)CC[C@]3(C)[C@H](CC[C@@H]4[C@@]5(C)CC[C@H](O[C@@H]6O[C@@H](C)[C@H](O)[C@@H](O)[C@H]6O)C(C)(C)[C@@H]5CC[C@]43C)[C@@H]12`, for which the pIC50 with A549 is 5.14; with MCF7, 5.22; in assay [1], 5.31; with PC-3 it was 5.14; in the assay on DLD-1 it was 5.14.

For the molecule `C=C(C)[C@@H]1CC[C@]2(CO[C@@H]3O[C@H](CO)[C@@H](O)[C@H](O)[C@H]3O)CC[C@]3(C)[C@H](CC[C@@H]4[C@@]5(C)CC[C@H](O)C(C)(C)[C@@H]5CC[C@]43C)[C@@H]12`, the pIC50 (in the assay with A549; in the assay on MCF7; in assay [1]; in the assay on PC-3; in the assay with DLD-1) was below 4.00 in each case.

Take `C=C(C)[C@@H]1CC[C@]2(C(=O)O)CC[C@]3(C)[C@H](CC[C@@H]4[C@@]5(C)CC[C@H](O)C(C)(C)[C@@H]5CC[C@]43C)[C@@H]12` [BETULINIC ACID]: the pIC50 with A549 is 4.99; in the assay with MCF7, 4.39; in assay [1], 4.92; in the assay on PC-3, 4.40; in the assay with DLD-1, 4.82.

Turning to `C=C(C)[C@@H]1CC[C@]2(CO)CC[C@]3(C)[C@H](CC[C@@H]4[C@@]5(C)CC[C@H](O)C(C)(C)[C@@H]5CC[C@]43C)[C@@H]12` [BETULIN], the pIC50 with A549 was 5.42; in the assay with MCF7, 4.63; in assay [1], 5.44; in the assay with PC-3, 4.75; in the assay with DLD-1 it was 5.18.

In the case of `COc1cc([C@@H]2c3cc4c(cc3[C@@H](O[C@@H]3O[C@@H]5CO[C@@H](C)O[C@H]5[C@H](O)[C@H]3O)[C@H]3COC(=O)[C@H]23)OCO4)cc(OC)c1O` [ETOPOSIDE], the pIC50 with A549 was 5.92; with MCF7, 6.15; in assay [1] it was 4.47; in the assay with PC-3, 5.77; with DLD-1 it was 4.57.

Broadly, the pIC50 is the negative decadic logarithm of the IC50, by convention in mol/L. The low end stands for a high IC50, the high end for a low IC50.
